# Tests used:
# Plasma kallikrein = Plasma kallikrein (Homo sapiens, UniProt P03952); assay: Binding affinity against human plasma kallikrein.; format: cell-free
# Summary of the method: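 Enzyme: human plasma kallikrein at 100 ng/mL. Substrate: S-2302 (H-D-Pro-Phe-Arg-pNA) at 330 μM. Conditions were pH 7.4, 50 mM Tris/0.15 M NaCl/0.5% Pluronic F-68, with compounds from DMSO at 0.01–250 μM. Substrate addition started each reaction, followed by pNA release at 405 nm over 15 min. Ki was calculated from rate-based percent inhibition using previously established Km.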
# [1] = target: Urokinase-type plasminogen activator (Homo sapiens, UniProt P00749)
# Plasminogen = Plasminogen (Homo sapiens, UniProt P00747); assay: Binding affinity towards human plasmin.
# Chain of Plasminogen (P00747 97-580 limits assumed): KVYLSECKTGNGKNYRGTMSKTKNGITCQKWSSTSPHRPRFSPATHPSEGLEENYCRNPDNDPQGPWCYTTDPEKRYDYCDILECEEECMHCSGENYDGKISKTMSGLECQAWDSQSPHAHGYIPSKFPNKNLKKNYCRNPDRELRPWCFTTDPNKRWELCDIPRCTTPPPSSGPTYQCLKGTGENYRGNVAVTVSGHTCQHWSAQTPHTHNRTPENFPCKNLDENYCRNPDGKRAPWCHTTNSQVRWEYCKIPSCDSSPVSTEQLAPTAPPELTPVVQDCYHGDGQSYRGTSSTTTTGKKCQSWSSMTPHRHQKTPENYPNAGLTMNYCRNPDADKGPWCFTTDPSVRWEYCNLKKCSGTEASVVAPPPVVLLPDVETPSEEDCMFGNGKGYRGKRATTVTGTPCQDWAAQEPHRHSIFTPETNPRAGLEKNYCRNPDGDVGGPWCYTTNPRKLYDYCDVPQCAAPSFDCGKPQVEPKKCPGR
# Chain of Plasminogen (P00747 581-810 limits assumed): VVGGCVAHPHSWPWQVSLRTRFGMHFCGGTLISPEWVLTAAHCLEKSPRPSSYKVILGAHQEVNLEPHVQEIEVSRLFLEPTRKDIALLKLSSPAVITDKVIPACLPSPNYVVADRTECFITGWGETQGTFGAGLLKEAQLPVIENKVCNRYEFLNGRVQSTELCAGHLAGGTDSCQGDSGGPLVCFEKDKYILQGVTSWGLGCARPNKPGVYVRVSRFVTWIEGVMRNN
# Summary of the method: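 Uses human plasmin at 18 nM with S-2251 (H-D-Val-Leu-Lys-pNA) at 360 μM. The buffer was 50 mM Tris/0.15 M NaCl + 0.5% Pluronic F-68, pH 7.4, and compounds were added in DMSO at 0.01–250 μM. After substrate start, absorbance at 405 nm was tracked for 15 min. Percent inhibition came from rates, and Ki from percent inhibition with established Km values.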
# [2] = target: Tissue-type plasminogen activator (Homo sapiens, UniProt P00750); assay: Binding affinity towards human Tissue type plasminogen activator.
# Chain of Tissue-type plasminogen activator (P00750 whole entry): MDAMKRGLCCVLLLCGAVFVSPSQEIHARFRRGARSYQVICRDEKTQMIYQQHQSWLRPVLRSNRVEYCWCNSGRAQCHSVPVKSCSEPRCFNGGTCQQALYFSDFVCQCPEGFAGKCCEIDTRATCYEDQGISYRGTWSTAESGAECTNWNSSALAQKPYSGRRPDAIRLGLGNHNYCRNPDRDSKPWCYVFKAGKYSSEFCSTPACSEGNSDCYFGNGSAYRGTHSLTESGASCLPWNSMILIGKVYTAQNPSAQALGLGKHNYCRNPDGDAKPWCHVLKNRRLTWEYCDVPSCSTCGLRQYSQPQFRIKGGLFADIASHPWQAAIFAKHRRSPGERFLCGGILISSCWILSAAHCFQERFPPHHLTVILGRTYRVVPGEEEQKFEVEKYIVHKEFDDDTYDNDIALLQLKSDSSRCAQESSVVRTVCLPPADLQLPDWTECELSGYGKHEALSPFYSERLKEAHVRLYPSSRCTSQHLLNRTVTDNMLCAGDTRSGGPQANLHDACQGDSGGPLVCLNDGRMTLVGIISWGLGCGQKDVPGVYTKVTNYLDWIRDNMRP
# Summary of the method: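 Human tPA (1 μg/mL) was run against S-2288 (H-D-Ile-Pro-Arg-pNA) at 1350 μM in Tris 50 mM/NaCl 0.15 M/0.5% Pluronic F-68 buffer at pH 7.4. Test agents in DMSO spanned 0.01–250 μM. Substrate addition began the reaction, and p-nitroaniline formation at 405 nm was followed for 15 min. Ki derived from percent inhibition and previously determined Km.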
# Prothrombin = Prothrombin (Homo sapiens, UniProt P00734); assay: Binding affinity against human alpha thrombin.
# Chain of Plasma kallikrein (P03952 20-390 limits assumed): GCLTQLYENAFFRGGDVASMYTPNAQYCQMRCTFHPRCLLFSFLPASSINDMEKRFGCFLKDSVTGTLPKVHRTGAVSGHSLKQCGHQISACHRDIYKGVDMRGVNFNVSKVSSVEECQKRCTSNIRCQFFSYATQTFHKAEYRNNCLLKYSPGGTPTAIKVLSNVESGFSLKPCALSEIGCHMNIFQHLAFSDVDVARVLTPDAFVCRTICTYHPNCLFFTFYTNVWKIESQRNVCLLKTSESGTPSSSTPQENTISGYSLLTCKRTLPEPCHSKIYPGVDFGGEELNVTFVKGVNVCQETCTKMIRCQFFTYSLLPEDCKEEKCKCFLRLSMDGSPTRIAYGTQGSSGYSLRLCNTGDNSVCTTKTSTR
# Chain of Plasma kallikrein (P03952 391-638 limits assumed): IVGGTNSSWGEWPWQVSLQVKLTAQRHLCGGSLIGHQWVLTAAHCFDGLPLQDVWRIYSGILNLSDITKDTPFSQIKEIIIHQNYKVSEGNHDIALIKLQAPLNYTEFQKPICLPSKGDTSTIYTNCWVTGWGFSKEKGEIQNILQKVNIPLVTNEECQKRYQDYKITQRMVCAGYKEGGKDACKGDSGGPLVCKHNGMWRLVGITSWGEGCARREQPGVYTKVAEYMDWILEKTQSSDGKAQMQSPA
Structure (SMILES),Ki (Plasma kallikrein),Ki [1],Ki (Plasminogen),Ki [2],Ki (Prothrombin)
N=C(N)c1ccc2ccccc2c1,22500 nM,5910 nM,51300 nM,> 100000 nM,–
N=C(N)c1ccc2cc(C(=O)Nc3cccc(Oc4ccccc4)c3)ccc2c1,–,517 nM,–,–,–
CC(C)Oc1cc(NC(=O)c2ccc3cc(C(=N)N)ccc3c2)cc(OC(C)C)c1,4300 nM,28 nM,1060 nM,790 nM,21700 nM
N=C(N)c1ccc2cc(C(=O)Nc3ccc(CO)cc3)ccc2c1,2570 nM,–,3820 nM,8350 nM,35100 nM
CC(C)Oc1cccc(NC(=O)c2ccc3cc(C(=N)N)ccc3c2)c1,1370 nM,–,554 nM,2370 nM,3490 nM
N=C(N)c1ccc2cc(C(=O)Nc3cccc(CC4CCCC4)c3)ccc2c1,–,167 nM,–,–,–
N#Cc1ccc2cc(NC(=O)c3ccccc3)ccc2c1,8000 nM,–,5560 nM,> 100000 nM,17600 nM
[H]/N=C(\N)c1ccc2cc(C(=O)Nc3ccc(CN)cc3)ccc2c1,7170 nM,–,16000 nM,58400 nM,> 100000 nM
CCc1ccc(NC(=O)c2ccc3cc(C(=N)N)ccc3c2)cc1,18100 nM,736 nM,3870 nM,83900 nM,43700 nM
CC(C)CC1NCCc2ccc(NC(=O)c3ccc4cc(C(=N)N)ccc4c3)cc21 (stereo not drawn),1350 nM,123 nM,1190 nM,> 50000 nM,7310 nM
CC(C)C1=NCCc2ccc(NC(=O)c3ccc4cc(C(=N)N)ccc4c3)cc21,436 nM,–,768 nM,1840 nM,4990 nM
CCOc1cccc(NC(=O)c2ccc3cc(C(=N)N)ccc3c2)c1,–,82 nM,–,–,–
CCC(CC)Oc1cccc(NC(=O)c2ccc3cc(C(=N)N)ccc3c2)c1,–,104 nM,–,–,–
CC(C)Oc1cc(NC(=O)c2ccc3cc(C(=N)N)ccc3c2)cc(OC2CCCC2)c1,3330 nM,22 nM,966 nM,844 nM,21600 nM
N=C(N)c1ccc2cc(C(=O)Nc3cccc(OC4CCCC4)c3)ccc2c1,2720 nM,–,498 nM,3390 nM,5580 nM

# More lines, now with the values ahead:
Ki (Plasma kallikrein),Ki [1],Ki (Plasminogen),Ki [2],Ki (Prothrombin),Structure (SMILES)
400 nM,26.5 nM,833 nM,3950 nM,10200 nM,N=C(N)c1ccc2cc(C(=O)Nc3ccc4c(c3)C(C3CCCC3)NCC4)ccc2c1 (stereo not drawn)
230 nM,–,631 nM,1120 nM,5720 nM,CC(C)C1NCCc2ccc(NC(=O)c3ccc4cc(C(=N)N)ccc4c3)cc21 (stereo not drawn)
–,15500 nM,–,–,–,CN(C(=O)c1ccc2cc(C(=N)N)ccc2c1)c1ccccc1
–,233 nM,–,–,–,COc1cccc(NC(=O)c2ccc3cc(C(=N)N)ccc3c2)c1
2430 nM,326 nM,1970 nM,> 100000 nM,2350 nM,N=C(N)c1ccc2cc(C(=O)Nc3ccc(C(N)=O)cc3)ccc2c1
–,139 nM,–,–,–,COc1cc(NC(=O)c2ccc3cc(C(=N)N)ccc3c2)cc(OC)c1
–,8700 nM,–,–,–,CNC(=O)c1ccc2cc(C(=N)N)ccc2c1
112 nM,–,1030 nM,2320 nM,6920 nM,N=C(N)c1ccc2cc(C(=O)Nc3ccc4c(c3)CCNC4)ccc2c1
849 nM,35.5 nM,765 nM,3130 nM,5310 nM,N=C(N)c1ccc2cc(C(=O)Nc3ccc4c(c3)C(C3CCCC3)=NCC4)ccc2c1
2500 nM,–,1950 nM,31800 nM,5640 nM,N=C(N)c1ccc2cc(C(=O)Nc3ccccc3)ccc2c1
145 nM,–,1120 nM,1650 nM,6440 nM,CCC1CNCc2ccc(NC(=O)c3ccc4cc(C(=N)N)ccc4c3)cc21 (stereo not drawn)
–,161 nM,–,–,–,CC(C)CC1=NCCc2ccc(NC(=O)c3ccc4cc(C(=N)N)ccc4c3)cc21
